Read-outs that look alike come from different tables or passages of the source. Values belong to the compound of their own block, whether it stands above or below them.
How the values were obtained:
Mdr2 −/− mice = conditions: cited from earlier work
ileal ASBT = target: T1, ileal ASBT (Mus musculus, UniProt P70172); assay: Pharmacodynamic study in normal wild-type C57BL/6N mice; format: in vivo
T1 sequence (P70172 1-348): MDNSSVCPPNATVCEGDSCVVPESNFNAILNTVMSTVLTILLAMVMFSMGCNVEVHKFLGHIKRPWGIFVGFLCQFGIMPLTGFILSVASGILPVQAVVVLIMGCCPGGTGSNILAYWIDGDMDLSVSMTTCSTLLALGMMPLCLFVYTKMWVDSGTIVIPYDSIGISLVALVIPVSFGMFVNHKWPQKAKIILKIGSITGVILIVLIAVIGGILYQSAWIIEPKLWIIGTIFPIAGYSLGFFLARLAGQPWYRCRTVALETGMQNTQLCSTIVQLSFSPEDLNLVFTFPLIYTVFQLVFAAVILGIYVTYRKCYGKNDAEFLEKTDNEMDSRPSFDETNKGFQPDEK
How it was run: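 Adult C57BL/6N mice (13–14 weeks) were gavaged daily for 8 days with the test compound at 3 or 10 mg/kg/d or with vehicle (0.5% CMC + 0.1% Tween 80). Feces were collected between days 6 and 7 and urine 2 h after the day-8 terminal dose. Total bile acids were measured with commercial kits and compared with vehicle by 1-way ANOVA with Dunnett post hoc test.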

[1] = Oral pharmacokinetic profile of A3907 and A3309 in BDL mice; format: in vivo, mouse
How it was run: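 Adult male C57BL/6 mice with bile duct ligation received the test compound or a gut-restricted ASBT inhibitor by mouth at 3 or 10 mg/kg once daily for 7 days. Plasma exposure was profiled and set against normal wild-type mice dosed under the same conditions.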

BDL mice = assay: Bile duct ligation; format: in vivo, mouse; conditions: 3 mg/kg/d
How it was run: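 Male mice on a C57BL/6J background, age-matched, underwent bile duct ligation. Oral gavage dosing started 3 days after surgery and continued once daily for 11 days, with the comparator ASBT inhibitor at 3 mg/kg. Blood for serum biochemistry was taken by cardiac puncture at sacrifice. RNAseq was run on RNA from terminal liver samples (15 mg fresh tissue).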

[2] = compared with levels in BDL mice of the current study; cited from earlier work
[3] = pediatric, cited from earlier work
[4] = 11 days, A3907 vs A3309 comparison
[5] = progressive familial intrahepatic cholestasis

SMILES: CCCCC1(CCCC)CS(=O)(=O)c2ccc(N(C)C)cc2[C@@H](c2ccc(OCCCC[N+]34CCN(CC3)CC4)cc2)[C@H]1O [SC-435]
BA levels in serum and bile (Mdr2 −/− mice): reduced
cholestatic liver disease (Mdr2 −/− mice): improved

urine BA levels (ileal ASBT; normal mice, oral 3 and 10 mg/kg/d, 2 hours after dose on day 8): did not change
fecal BA levels (ileal ASBT; normal nonfasted mice, oral 3 and 10 mg/kg/d once daily for 7 days, vs vehicle): significant elevation of fecal BA levels
serum levels compared with A3907 ([1]; BDL mice, 3 or 10 mg/kg oral daily): significantly lower than A3907
plasma exposure in BDL mice relative to normal WT mice ([1]; same experimental conditions, WT data not shown): ~ 6 fold
SMILES: CCCCC1(CCCC)CN(c2ccccc2)c2cc(SC)c(OCC(=O)N[C@@H](C(=O)NCC(=O)O)c3ccccc3)cc2S(=O)(=O)C1 [A3309]
serum and biliary BAs levels (BDL mice; [4]): attenuated BA levels in a nonsignificant fashion
urinary BA excretion (BDL mice; [4]): induced urinary BA excretion to some extent
number of dysregulated hepatic genes normalized (BDL mice; liver RNAseq, of 5790 DEGs vs sham): 15
systemic exposure in humans at the therapeutically relevant dose [2]: several-fold lower than levels demonstrating signs of efficacy in BDL mice

SMILES: CCCCC1(CCCC)CS(=O)(=O)c2ccc(N(C)C)cc2[C@@H](c2ccc(OCc3ccc(C[N+]45CCN(CC4)CC5)cc3)cc2)[C@H]1O [maralixibat]
BA load ([3]; Alagille syndrome): reduced
pruritus ([3]; Alagille syndrome): decreased

SMILES: CCCCC1(CCCC)CN(c2ccccc2)c2cc(SC)c(OCC(=O)N[C@@H](C(=O)N[C@@H](CC)C(=O)O)c3ccc(O)cc3)cc2S(=O)(=O)N1 [A4250, odevixibat]
BA load [3, 5]: reduced
pruritus [3, 5]: decreased
BA levels in serum and bile (Mdr2 −/− mice): reduced
cholestatic liver disease (Mdr2 −/− mice): improved

From paper PMC10442107 (Hepatology (Baltimore, Md.), 2023)
